{"source": "paper PMC6996349", "about": "(Hepatology Communications, 2019)", "key": {"NASH patients [1]": {"system": "NASH patients", "conditions": "1.8 or 2.7 g/day, 1 year; cited from earlier work"}, "[2]": {"system": "subjects with elevated triglycerides", "conditions": "4 g/day oral; cited from earlier work"}, "ob/ob mice": {"system": "ob/ob mice", "assay": "Glucose metabolism and insulin resistance in ob/ob mice", "assay_type": "in vivo", "conditions": "for Glucose metabolism, effect: fenofibrate 100, pioglitazone 30 mg/kg/d in diet", "procedure,_shortened": "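Male ob/ob mice aged 6-8 weeks, n = 10/group, either untreated or given test compound at 135 mg/kg/d in the diet for 5 weeks. Reference-agent groups were also dosed in the diet. Blood glucose, insulin, HbA1c and HOMA-IR were measured after 4 weeks on tail-vein EDTA blood taken after a 4-h fast. Body weight was recorded between 8 and 9 am. Mean ± SEM; Kruskal-Wallis then Mann-Whitney U.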"}, "NASH patients [3]": {"system": "NASH patients", "conditions": "PIVENS study; cited from earlier work"}, "APOE*3Leiden.CETP mice [4]": {"system": "APOE*3Leiden.CETP mice", "assay_type": "in vivo", "procedure,_shortened": "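High-fat/cholesterol-fed male APOE*3Leiden.CETP mice aged 8-15 weeks, n = 12/group, given corn-oil vehicle or test compound at 112 mg/kg/d by daily oral gavage for 20 weeks. Liver cross sections were stained with H&E or sirius red and scored with an adapted human NASH grading system. Hepatic lipids were determined biochemically. Body weight was monitored regularly. Mean ± SEM; nonparametric group comparisons.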"}, "APOE*3Leiden.CETP mice [5]": {"system": "APOE*3Leiden.CETP mice", "assay": "Hepatic lipotoxic lipid species", "assay_type": "in vivo", "conditions": "20 weeks, versus control", "procedure,_shortened": "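Male APOE*3Leiden.CETP mice aged 8-15 weeks on a high-fat diet (24% wt/wt lard, 1% wt/wt cholesterol), n = 12/group. Mice received daily corn-oil vehicle gavage or test compound at 112 mg/kg/d by oral gavage for 20 weeks, starting with the diet. Harvested livers underwent lipidomics and reduced/oxidized glutathione assays. Mean ± SEM; Kruskal-Wallis then Mann-Whitney U.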"}, "[6]": {"conditions": "20 weeks, icosabutate 112 mg/kg/d, rosiglitazone 13 mg/kg/d"}}}
{"smiles": "CC/C=C\\C/C=C\\C/C=C\\C/C=C\\C/C=C\\CCCC(=O)OCC", "note": "[EPA ethyl ester, eicosapentaenoic acid (EPA) ethyl ester]", "values": [{"measurement": "Effect on liver histology", "setting": "NASH patients [1]", "value": "no effect"}, {"measurement": "Major adverse cardiovascular events, effect", "setting": "[2]", "value": "markedly reduce"}]}
{"smiles": "CC(C)OC(=O)C(C)(C)Oc1ccc(C(=O)c2ccc(Cl)cc2)cc1", "note": "[fenofibrate]", "values": [{"measurement": "Plasma adiponectin, increase versus control", "setting": "ob/ob mice; after 4 weeks of treatment", "value": "neither fenofibrate nor icosabutate affected"}, {"measurement": "Plasma insulin, change versus control", "setting": "ob/ob mice; after 4 weeks of treatment", "value": "less pronounced"}, {"measurement": "Reduction of blood glucose AUC (0‐120 minutes) in oral glucose tolerance test", "setting": "ob/ob mice; after 5 weeks of treatment, 2 g/kg glucose, 4-hour fasted", "value": "less potent effect"}, {"measurement": "Glucose metabolism, effect", "setting": "ob/ob mice", "value": "also improved glucose metabolism"}]}
{"smiles": "CCc1ccc(CCOc2ccc(CC3SC(=O)NC3=O)cc2)nc1", "note": "(stereo not shown) [pioglitazone]", "values": [{"measurement": "Plasma adiponectin, increase versus control", "setting": "ob/ob mice; after 4 weeks of treatment", "value": 4.5, "unit": "fold"}, {"measurement": "HOMA‐IR, change versus control", "setting": "ob/ob mice; after 4 weeks of treatment, icosabutate 135, pioglitazone 30 mg/kg/d", "value": "−97", "unit": "%"}, {"measurement": "Glucose metabolism, effect", "setting": "ob/ob mice", "value": "also improved glucose metabolism"}, {"measurement": "Fibrosis, effect", "setting": "NASH patients [3]", "value": "without change"}, {"measurement": "Lobular inflammation, effect", "setting": "NASH patients [3]", "value": "improvements"}]}
{"smiles": "CN(CCOc1ccc(CC2SC(=O)NC2=O)cc1)c1ccccn1", "note": "(stereo not shown) [rosiglitazone]", "values": [{"measurement": "Fibrosis, effect", "setting": "APOE*3Leiden.CETP mice [4]; 20 weeks", "value": "no change"}, {"measurement": "Number of inflammatory cell aggregates, change versus control", "setting": "APOE*3Leiden.CETP mice [4]; 20 weeks", "value": "−67", "unit": "%"}, {"measurement": "Serum amyloid A, change versus control", "setting": "APOE*3Leiden.CETP mice [4]; 20 weeks", "value": "−46", "unit": "%"}, {"measurement": "Hepatic cholesterol ester, effect", "setting": "APOE*3Leiden.CETP mice [4]; 20 weeks, biochemical analysis of intrahepatic lipids", "value": "significant reduction"}, {"measurement": "Hepatocellular hypertrophy, change versus control", "setting": "APOE*3Leiden.CETP mice [4]; [6]", "value": "did not significantly affect"}, {"measurement": "Microvesicular steatosis, change versus control", "setting": "APOE*3Leiden.CETP mice [4]; [6]", "value": "did not significantly affect"}, {"measurement": "Serum amyloid A", "setting": "APOE*3Leiden.CETP mice [4]; after 20 weeks of treatment, control 29.8 ± 5.0, mean ± SEM", "value": "16.1 ± 3.3"}, {"measurement": "Plasma monocyte chemoattractant protein 1", "setting": "APOE*3Leiden.CETP mice [4]; after 20 weeks of treatment, control 111.5 ± 17.1, mean ± SEM", "value": "65.1 ± 5.1"}, {"measurement": "Body weight, change versus control", "setting": "APOE*3Leiden.CETP mice [4]; week 16 and 20, data not shown", "value": "did not significantly increase"}, {"measurement": "Hepatic GSH:GSSG ratio, effect", "setting": "APOE*3Leiden.CETP mice [5]", "value": "had no effect"}, {"measurement": "Hepatic GSSG, effect", "setting": "APOE*3Leiden.CETP mice [5]", "value": "had no effect"}, {"measurement": "Hepatic concentration of FFAs, effect", "setting": "APOE*3Leiden.CETP mice [5]", "value": "had no effect"}, {"measurement": "Hepatic concentration of HETEs (11[R]‐, 12‐, 15[S] isomers), effect", "setting": "APOE*3Leiden.CETP mice [5]", "value": "significant increase"}, {"measurement": "Hepatic concentration of arachidonic acid, effect", "setting": "APOE*3Leiden.CETP mice [5]", "value": "had no effect"}, {"measurement": "Hepatic concentration of bile acids, effect", "setting": "APOE*3Leiden.CETP mice [5]", "value": "had no effect"}, {"measurement": "Hepatic concentration of ceramides, effect", "setting": "APOE*3Leiden.CETP mice [5]", "value": "had no effect"}, {"measurement": "Hepatic concentration of diacylglycerols (DAGs), effect", "setting": "APOE*3Leiden.CETP mice [5]", "value": "had no effect"}]}
